Test results taken from ChEMBL document CHEMBL4145507, “Design, synthesis and biological evaluation of novel indole-benzimidazole hybrids targeting estrogen receptor alpha (ER-α)” (Eur J Med Chem, 2018).
Calls of active or inactive are those of the source. No cut-off for these calls is given here.

Assays:
[1] = biological target: T1, Estrogen receptor (Homo sapiens, UniProt P03372); assay: Displacement of fluoromone TM from recombinant human ERalpha after 2 hrs by fluorescence polarization analysis
T1 sequence (P03372 whole entry): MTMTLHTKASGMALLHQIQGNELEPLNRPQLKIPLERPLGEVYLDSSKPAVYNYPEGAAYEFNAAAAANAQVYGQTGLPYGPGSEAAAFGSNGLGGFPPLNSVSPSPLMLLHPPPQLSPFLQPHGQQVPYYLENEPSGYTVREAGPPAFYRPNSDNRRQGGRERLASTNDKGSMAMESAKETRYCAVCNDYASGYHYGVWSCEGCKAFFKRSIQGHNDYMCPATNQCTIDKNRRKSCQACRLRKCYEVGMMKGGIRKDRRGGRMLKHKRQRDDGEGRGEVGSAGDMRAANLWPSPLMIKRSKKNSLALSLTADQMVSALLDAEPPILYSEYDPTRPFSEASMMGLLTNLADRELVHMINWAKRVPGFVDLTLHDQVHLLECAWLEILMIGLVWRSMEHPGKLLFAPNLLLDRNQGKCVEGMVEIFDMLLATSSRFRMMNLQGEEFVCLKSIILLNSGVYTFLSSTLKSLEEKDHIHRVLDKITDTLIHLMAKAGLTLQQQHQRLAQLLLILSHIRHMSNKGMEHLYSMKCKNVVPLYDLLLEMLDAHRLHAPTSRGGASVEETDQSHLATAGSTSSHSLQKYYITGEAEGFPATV
Summary of the method: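 Fluorescence polarization kit: serially DMSO-diluted compound mixed with recombinant human ERα/Fluormone ES2 complex, at least 2 h at room temperature in the dark. Controls were oestradiol for minimum polarization and free tracer. Percent inhibition normalized; IC50 from non-linear regression as the concentration displacing half of the bound ligand.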

[2] = system: PBMC; assay: Cytotoxicity against human PBMC at 100 uM after 48 hrs by MTT assay; assay type: cell-based
Summary of the method: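 PBMCs isolated from fresh blood of a healthy donor, held in RPMI-1640 with 10% FBS and antibiotic at 37 °C, 5% CO2. About 10^4 cells seeded per well, then MTT read-out as for the T47D assay (0.5 mg/ml MTT, 4 h, acidified DMSO, 570/620 nm).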

[3] = system: T47D; assay: Antiproliferative activity against human T47D cells after 48 hrs by MTT assay
[4] = Drug uptake in human T47D cell nucleus at 15 uM after 24 hrs by confocal laser scanning microscopic method; assay type: ADME, subcellular
[5] = Drug uptake in human T47D cell cytosol at 15 uM after 24 hrs by confocal laser scanning microscopic method; assay type: ADME, subcellular
[6] = system: T47D; assay: Downregulation of ERalpha protein levels in human T47D cells at 15 uM after 48 hrs by Western blot analysis; assay type: functional
Summary of the method: (§1)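 T47D cells exposed 48 h, lysed in modified RIPA (50 mM Tris-HCl pH 7.4, 150 mM NaCl, 1 mM EDTA, 1% NP-40, protease inhibitors), protein by Bradford. 50 µg protein run on 10% SDS-PAGE, transferred to nitrocellulose, blocked with 5% milk, probed overnight at 4 °C with rabbit anti-ERα (HC-20), HRP secondary, ECL detection. Normalized to β-actin; three experiments.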

[7] = Drug uptake in human T47D cell plasma membrane at 15 uM after 24 hrs by confocal laser scanning microscopic method; assay type: ADME, cell membranes
[8] = system: T47D; assay: Downregulation of ERalpha mRNA levels in human T47D cells at 15 uM after 48 hrs by semi-quantitative RT-PCR analysis; assay type: functional, cell-based
Summary of the method: (§2)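 T47D cells exposed 48 h; total RNA extracted with TRIzol, checked by NanoDrop and denaturing agarose gel, then reverse transcribed. ERα transcript amplified, run on agarose gel and quantified by densitometry, normalized to GAPDH; representative of three experiments.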

[9] = Drug uptake in human T47D cell cytosol at 5 uM after 24 hrs by confocal laser scanning microscopic method; assay type: ADME, subcellular
[10] = system: T47D; assay: Downregulation of ERalpha protein levels in human T47D cells at 5 uM after 48 hrs by Western blot analysis; assay type: functional; summary of the method: as §1
[11] = Drug uptake in human T47D cell plasma membrane at 5 uM after 24 hrs by confocal laser scanning microscopic method; assay type: ADME, cell membranes
[12] = system: T47D; assay: Downregulation of ERalpha mRNA levels in human T47D cells at 5 uM after 48 hrs by semi-quantitative RT-PCR analysis; assay type: functional, cell-based; summary of the method: as §2
[13] = Drug uptake in human T47D cell nucleus at 5 uM after 24 hrs by confocal laser scanning microscopic method; assay type: ADME, subcellular

SMILES	IC50 [1] [µM]	Activity [2]	IC50 [3] [µM]	also measured
O=C(c1ccccc1)c1ccc2[nH]c(-c3cc4ccccc4[nH]3)nc2c1	0.0469	Non-Toxic	–	–
c1ccc(Cn2c(-c3nc4ccccc4[nH]3)cc3ccccc32)cc1	0.259	Non-Toxic	21.4	–
Clc1cc2nc(-c3cc4ccccc4n3Cc3ccccc3)[nH]c2cc1Cl	0.0767	Non-Toxic	22.5	–
Brc1ccc2[nH]c(-c3cc4ccccc4n3Cc3ccccc3)nc2c1	0.0736	Non-Toxic	15.5	Drug uptake [4]: Not Active; Drug uptake [5]: Active; Activity [6]: 57.42%; Drug uptake [7]: Active; Activity [8]: Active
c1ccc2cc3[nH]c(-c4cc5ccccc5[nH]4)nc3cc2c1	–	Non-Toxic	23.4	–
Cc1cc(C)c2nc(-c3cc4ccccc4[nH]3)[nH]c2c1	–	Non-Toxic	24.8	–
Cc1cccc2[nH]c(-c3cc4ccccc4[nH]3)nc12	0.192	Non-Toxic	8.9	–
O=C(c1ccccc1)c1ccc2[nH]c(-c3cc4ccccc4n3Cc3ccccc3)nc2c1	–	Non-Toxic	–	–
c1ccc2[nH]c(-c3nc4cccnc4[nH]3)cc2c1	–	Non-Toxic	–	–
c1ccc(Cn2c(-c3nc4cccnc4[nH]3)cc3ccccc32)cc1	–	Non-Toxic	–	–
c1ccc2[nH]c(-c3nc4ccccc4[nH]3)cc2c1	–	Non-Toxic	6.2	–
BrC1=CN2NC(c3cc4ccccc4n3Cc3ccccc3)=NC2N=C1 (configuration not stated)	0.539	Non-Toxic	–	–
Cc1c(-c2ccc(O)cc2)n(Cc2ccc(OCCN3CCCCCC3)cc2)c2ccc(O)cc12	–	–	–	Activity [8]: Active
c1ccc(Cn2c(-c3nc4cc5ccccc5cc4[nH]3)cc3ccccc32)cc1	–	Non-Toxic	13.4	–
Brc1cnc2[nH]c(-c3cc4ccccc4n3Cc3ccccc3)nc2c1	0.3	Non-Toxic	–	–
Cc1cccc2[nH]c(-c3cc4ccccc4n3Cc3ccccc3)nc12	0.387	Non-Toxic	–	–
Cc1cc(C)c2nc(-c3cc4ccccc4n3Cc3ccccc3)[nH]c2c1	0.0331	Non-Toxic	21.8	–
Brc1ccc2[nH]c(-c3cc4ccccc4[nH]3)nc2c1	0.0804	Non-Toxic	4.99	Drug uptake [9]: Active; Activity [10]: 27.5%; Drug uptake [11]: Active; Activity [12]: Active; Drug uptake [13]: Not Active
Clc1cc2nc(-c3cc4ccccc4[nH]3)[nH]c2cc1Cl	–	Non-Toxic	21.2	–
Brc1cnc2[nH]c(-c3cc4ccccc4[nH]3)nc2c1	–	Non-Toxic	21	–
c1ccc2[nH]c(C3=Nc4cccc5cccc(c45)N3)cc2c1	0.202	Non-Toxic	20.5	–
BrC1=CN2NC(c3cc4ccccc4[nH]3)=NC2N=C1 (configuration not stated)	–	Non-Toxic	24.4	–
